Test results from paper PMC11649739 (Clinical Pharmacokinetics, 2024).
Several values for one entry are separate records, joined by “and”; a condition that tells them apart may be missing. Equal entries are not always repeated. Where two headings read alike, the source gives them in different places.

Legend:
[1] = type: in vivo, human; details: human, plasma, oral; for AUC: Entire AUC; for Cmax: Entire Cmax
Outline: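 Ensitrelvir was dosed once daily, 375 mg on day 1 then 125 mg on days 2–5, or 750/250 mg. A population PK model was fitted to 8034 plasma concentrations from 2060 healthy and SARS-CoV-2-infected participants: two-compartment, first-order absorption, with covariates tested on CL/F. Empirical Bayesian estimates from the final model were used to calculate individual exposures for SCORPIO-SR phase III participants.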

SARS-CoV-2 [2] = type: in vivo, human
Outline: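 Phase III SCORPIO-SR participants received ensitrelvir or placebo. Dosing was once daily for 5 days, either 375 mg on day 1 then 125 mg on days 2–5, or 750 mg then 250 mg. Day-1 C24 (also Cmax and AUC) came from empirical Bayesian post hoc estimates. For placebo these were set to 0. Exposures were split into quartiles and boxplotted against change from baseline in viral RNA on day 4. Sub-LLOQ RNA values were set to LLOQ.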

[3] = cited from earlier work
cytochrome P450 3A = details: drug interactions; cited from earlier work
P-glycoprotein = details: drug interactions; cited from earlier work
[4] = system: breast cancer resistance protein; details: drug interactions; cited from earlier work
SARS-CoV-2 [5] = details: cited from earlier work
[6] = Mean, 250 mg group: 750 mg on day 1 and 250 mg on days 2–5
[7] = Median, 250 mg group: 750 mg on day 1 and 250 mg on days 2–5
[8] = body weight 35.0 and 156.0 kg vs median
[9] = final model no. 511, body weight 62.6 kg

## Cn1cnc(Cn2c(=O)[nH]/c(=N\c3cc4cn(C)nc4cc3Cl)n(Cc3cc(F)c(F)cc3F)c2=O)n1 [ensitrelvir]
[1]; C24_d1, Median, 250 mg group: 750 mg on day 1 and 250 mg on days 2–5, 24 h postdose on day 1
  concentration at 24 h: 34200 ng/mL
[1]; C24_d1, Minimum, 125 mg group: 375 mg on day 1 and 125 mg on days 2–5, 24 h postdose on day 1
  concentration at 24 h: 8430 ng/mL
[1]; C24_d1, Minimum, 250 mg group: 750 mg on day 1 and 250 mg on days 2–5, 24 h postdose on day 1
  concentration at 24 h: 19400 ng/mL
[1]; C24_d5, Maximum, 125 mg group: 375 mg on day 1 and 125 mg on days 2–5, 24 h postdose on day 5
  concentration at 24 h: 35200 ng/mL
[1]; C24_d5, Maximum, 250 mg group: 750 mg on day 1 and 250 mg on days 2–5, 24 h postdose on day 5
  concentration at 24 h: 80900 ng/mL
[1]; C24_d5, Mean, 125 mg group: 375 mg on day 1 and 125 mg on days 2–5, 24 h postdose on day 5
  concentration at 24 h: 19500 ng/mL
[1]; C24_d5, Mean, 250 mg group: 750 mg on day 1 and 250 mg on days 2–5, 24 h postdose on day 5
  concentration at 24 h: 41800 ng/mL
[1]; C24_d5, Median, 125 mg group: 375 mg on day 1 and 125 mg on days 2–5, 24 h postdose on day 5
  concentration at 24 h: 19200 ng/mL
[1]; C24_d5, Median, 250 mg group: 750 mg on day 1 and 250 mg on days 2–5, 24 h postdose on day 5
  concentration at 24 h: 40800 ng/mL
[1]; C24_d5, Minimum, 125 mg group: 375 mg on day 1 and 125 mg on days 2–5, 24 h postdose on day 5
  concentration at 24 h: 10500 ng/mL
[1]; C24_d5, Minimum, 250 mg group: 750 mg on day 1 and 250 mg on days 2–5, 24 h postdose on day 5
  concentration at 24 h: 24300 ng/mL
[1]; Mean, 125 mg group: 375 mg on day 1 and 125 mg on days 2–5
  AUC: 2570 µg·h/mL
[1]; [6]
  AUC: 5430 µg·h/mL
  Cmax: 56400 ng/mL
[1]; Median, 125 mg group: 375 mg on day 1 and 125 mg on days 2–5
  AUC: 2530 µg·h/mL
[1]; [7]
  AUC: 5320 µg·h/mL
  Cmax: 55100 ng/mL
SARS-CoV-2 [2]; C24 on day 1 between 8.43 and 61.0 μg/mL
  antiviral effects between the 375/125 mg and 750/250 mg doses: did not differ
SARS-CoV-2 [2]; day 4, within the exposure range evaluated, phase III of SCORPIO-SR
  virus RNA decrease across exposure categories (C24 on day 1 quartiles): decreased to a similar extent in all categories
SARS-CoV-2 [2]; ensitrelvir dosing groups, phase III of SCORPIO-SR
  change from baseline in the amount of SARS-CoV-2 viral RNA on day 4, versus placebo: lower in the ensitrelvir dosing group than in the placebo group
Base model
  Interindividual variability of CL/F: 28.9%
  Interindividual variability of Ka: 88.1%
  Interindividual variability of Vc/F: 23.2%
[8]
  range of the ratios of the minimum and maximum values to the median of BW for AUC: 0.623–1.353
  range of the ratios of the minimum and maximum values to the median of BW for Cmax: 0.410–1.741
Final model no. 511
  Interindividual variability of CL/F, Estimate (95% CI): 21.3% and 21.3 (19.7–22.8) %
  Interindividual variability of Ka, Estimate (95% CI): 72.9% and 72.9 (64.3–80.6) %
  Interindividual variability of Vc/F, Estimate (95% CI): 14.7% and 14.7 (12.8–16.3) %
  Intraindividual variability: additive residual error, Estimate (95% CI): 0.0317 (0.0224–0.0410) µg/mL
  Intraindividual variability: proportional residual error, Estimate (95% CI): 19.9 (18.5–21.3) %
  Q/F, Estimate (95% CI): 0.539 (0.321–0.757) L/h
  Vp/F, Estimate (95% CI): 2.50 (1.80–3.20) L
[9]
  CL/F, Estimate (95% CI): 0.211 (0.208–0.214) L/h
  Vc/F, Estimate (95% CI): 14.7 (13.9–15.5) L
Final model no. 511, bootstrap
  Additive residual error, Bootstrap estimate Median (95% CI): 0.0331 (0.00945–0.0570) µg/mL
  CL/F, Bootstrap estimate Median (95% CI): 0.211 (0.207–0.214) L/h
  Effect of body weight on Vc/F, Bootstrap estimate Median (95% CI): 1.04 (0.959–1.11)
  Effect of food on Ka, Bootstrap estimate Median (95% CI): 0.599 (0.447–1.00)
  Effect of formulation on Ka, Bootstrap estimate Median (95% CI): 0.367 (0.280–0.469)
  Interindividual variability of CL/F, Bootstrap estimate Median (95% CI): 21.3 (20.0–23.0) %
  Interindividual variability of Ka, Bootstrap estimate Median (95% CI): 72.1 (64.4–80.4) %
  Interindividual variability of Vc/F, Bootstrap estimate Median (95% CI): 14.6 (12.7–16.5) %
  Ka, Bootstrap estimate Median (95% CI): 1.50 (1.23–1.80) 1/h
  Proportional residual error, Bootstrap estimate Median (95% CI): 19.8 (18.6–21.2) %
  Q/F, Bootstrap estimate Median (95% CI): 0.534 (0.331–0.823) L/h
  Vc/F, Bootstrap estimate Median (95% CI): 14.8 (13.9–15.5) L
  Vp/F, Bootstrap estimate Median (95% CI): 2.49 (1.74–3.26) L
Final model no. 511, multiplier, tablet vs suspension
  Effect of formulation on Ka, Estimate (95% CI): 0.362 (0.262–0.462)
Final model no. 511, power exponent on body weight/62.6
  Effect of body weight on Vc/F, Estimate (95% CI): 1.04 (0.960–1.12)
Final model no. 511, typical value (suspension, not within 2 h after a meal)
  Ka, Estimate (95% CI): 1.50 (1.25–1.75) 1/h
[3]
  effect of food intake on pharmacokinetic profiles: not substantially affected
[3]; dose groups ranging from 20 to 1000 mg
  recovered in the urine as unchanged ensitrelvir: 12.9–21.8%
[3]; fed state with a high-fat/high-calorie meal vs fasted, phase I study
  effect of fed state on Cmax: not affected
[3]; including healthy white participants
  pharmacokinetic profiles among various populations: not meaningfully different
[3]; single administration
  terminal elimination half-life (t½,z): 42.2 to 48.1 h
[3]; single oral administration, 20 to 2000 mg, fasted state
  increase of Cmax and AUC0–inf with dose: almost dose-proportional
[3]; single oral administration
  time at which maximum plasma concentration is reached: around 2.50 h
Cytochrome P450 3A
  inhibition of cytochrome P450 3A: inhibits
P-glycoprotein
  inhibition of P-glycoprotein: inhibits
[4]
  inhibition of breast cancer resistance protein: inhibits
SARS-CoV-2 [5]; 125-mg group, phase III of SCORPIO-SR
  time to five COVID-19 symptoms: 167.9 h
SARS-CoV-2 [5]; both dose groups 375/125 mg and 750/250 mg
  clearance of SARS-CoV-2: rapid clearance of SARS-CoV-2
